# Sampled rows, rich in hits. Any-hit rate of the full collection: about 2.3%.
# TRPC6 act – mouse TRPC6 channel activators, primary screen, cell-based, HEK293, membrane potential dye; HEK293-TRPC6 membrane potential dye fluorescence; active compounds read high; 0.13% of 310,000 active; Short transient receptor potential channel 6 (Mus musculus), Q61143; B-score at 10 µM;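 active means B-score of the integrated fluorescence ratio above library mean plus 3 SD, and starting fluorescence ratio within library mean plus 5 SD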;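 further: higher score means more depolarization so channel activation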
# Target sequence (Q61143 whole entry, looked up): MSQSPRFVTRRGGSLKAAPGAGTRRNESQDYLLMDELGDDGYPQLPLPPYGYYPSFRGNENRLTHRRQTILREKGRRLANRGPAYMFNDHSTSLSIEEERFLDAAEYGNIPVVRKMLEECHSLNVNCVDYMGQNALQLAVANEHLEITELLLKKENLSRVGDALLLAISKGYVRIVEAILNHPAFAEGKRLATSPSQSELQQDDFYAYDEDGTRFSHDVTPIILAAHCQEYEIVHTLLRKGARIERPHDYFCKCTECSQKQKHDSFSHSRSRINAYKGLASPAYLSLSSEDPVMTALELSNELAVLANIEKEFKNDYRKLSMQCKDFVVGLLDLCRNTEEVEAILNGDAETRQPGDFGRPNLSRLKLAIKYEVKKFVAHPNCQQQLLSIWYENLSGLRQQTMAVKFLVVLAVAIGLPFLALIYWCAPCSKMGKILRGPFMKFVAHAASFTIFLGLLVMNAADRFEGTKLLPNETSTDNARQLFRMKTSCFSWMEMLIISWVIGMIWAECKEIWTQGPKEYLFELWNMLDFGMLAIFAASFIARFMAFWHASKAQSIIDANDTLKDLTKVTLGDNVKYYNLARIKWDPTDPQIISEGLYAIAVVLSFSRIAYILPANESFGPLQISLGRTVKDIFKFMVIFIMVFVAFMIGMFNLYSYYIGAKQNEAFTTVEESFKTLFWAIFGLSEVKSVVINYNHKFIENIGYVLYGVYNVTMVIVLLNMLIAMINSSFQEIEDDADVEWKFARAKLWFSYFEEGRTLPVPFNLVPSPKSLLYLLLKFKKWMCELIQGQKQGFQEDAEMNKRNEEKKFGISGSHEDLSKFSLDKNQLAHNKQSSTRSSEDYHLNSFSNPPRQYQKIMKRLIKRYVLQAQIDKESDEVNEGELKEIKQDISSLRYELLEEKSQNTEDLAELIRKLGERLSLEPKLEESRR
# TRPC4 block – inhibitors of mouse TRPC4 channel, primary screen, Fluo4 calcium, HEK293 TRPC4beta/mu-opioid cells; Short transient receptor potential channel 4 (Mus musculus), Q9QUQ5; DAMGO-evoked Fluo4 calcium flux; active compounds read low; B-score at 10 µM; 0.39% of 300,000 active; AID 2247, 2010;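 active means B-score over 3 SD under the library average, no early fluorescence shift, positive overall ratio signal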
#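 Assay system: HEK293 cells with stable TRPC4beta plus mu-opioid receptor expression; Probe or stimulus: DAMGO in two steps, submaximal then maximal; Dosing: single-point compound dosing; Measured by: Fluo4 calcium-dye fluorescence, kinetic read; Read-out basis: B score from integrated Fluo4 fluorescence ratio.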
# TRPC4 act – activators of mouse TRPC4 channel, primary screen, Fluo4 calcium, HEK293 TRPC4beta/mu-opioid cells. Short transient receptor potential channel 4 (Mus musculus), Q9QUQ5. Fluo4 calcium fluorescence; active compounds read high. B-score at 10 µM. 0.49% of 310,000 active. AID 2237, 2010;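 active means B-score above 5 SD of library B-scores, and initial fluorescence ratio not above library mean plus 5 SD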;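 further: positive B-score marks a calcium rise read as TRPC4 activation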
#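 Assay system: HEK293 stable line with TRPC4beta plus mu-opioid receptor; schedule: 45 min room-temperature Fluo4 loading, 110 s read; technique: kinetic Fluo4 calcium fluorescence; evaluation: integrated baseline-normalised fluorescence ratio, converted to per-well B score; controls: buffer (low) and maximal DAMGO (high)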
# TRPC4 potent – positive allosteric modulators of TRPC4, primary screen, cell-based, mouse TRPC4beta, HEK293 mu-opioid, Fluo-4 calcium; 0.42% of 310,000 active; B-score at 10 µM; AID 2227, 2009; DAMGO EC20, Fluo-4 Ca2+ flux; active compounds read high; Short transient receptor potential channel 4 (Mus musculus), Q9QUQ5;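 active means B-score of calcium response area above 5 SD of library B-scores, with initial fluorescence ratio within 5 SD of library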;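 further: B-score of integrated fluorescence ratio over time as area under calcium response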
# TRPC6 inh – mouse TRPC6 channel inhibitors, primary screen, cell-based, HEK293, membrane potential dye; ACh-evoked depolarization; active compounds read low; B-score at 10 µM; 1.1% of 310,000 active;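 active means B-score under library mean minus 3 SD, initial fluorescence not abnormally high, positive integrated signal ratio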;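 further: B-score derived from integrated fluorescence ratio over the kinetic read; more negative B-score means stronger inhibition of depolarization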
# HEK293 MPD ctr – parental HEK293 membrane potential modulation, confirmation, counter-screen for TRPC6 modulator project, cell-based; 51% of 2,400 active; membrane potential dye fluorescence; shares compounds with TRPC6 inh; membrane potential signal change, % at 10 µM; AID 488924, 2010;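 active means membrane potential signal moves up or down beyond 5 SD from buffer-only wells, on both duplicate plates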
# HEK293 MPD ctr 2 – second check of TRPC6 modulator effects in parental HEK293 cells; shares compounds with TRPC6 inh; membrane potential dye fluorescence; after compound, maximal acetylcholine stimulation; inhibition, % at 10 µM; 14% of 2,400 active;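 active means membrane potential signal drops by more than 5 SD from the mean control signal, in both duplicate plates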;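 further: plate controls were acetylcholine ECmax control wells for no effect and buffer only wells for full effect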
# TRPC4/MOR mod – TRPC4 modulation by TRPC6 hit compounds, confirmation, selectivity assay for TRPC6 modulator project, cell-based, HEK293 TRPC4/mu-opioid, membrane potential dye, mouse. shares compounds with TRPC6 inh. membrane potential fluorescence. percent change from control (negative = decrease, positive = increase), % at 10 µM. 69% of 2,400 active. AID 488927, 2010;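 active means membrane potential signal moved up or down beyond 5 SD of buffer control wells, in both duplicate plates, actives on both sides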;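 further: plate controls were assay buffer wells for no effect and DAMGO maximal-effect wells for full effect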
# TRPC4 ctr inh 2 – second check of whether TRPC6 modulators also affect mouse TRPC4; shares compounds with TRPC6 inh; inhibition, % at 10 µM; AID 488928; 55% of 2,400 active; HEK293 TRPC4/mu-opioid, membrane potential dye fluorescence; stimulated with maximal-effect DAMGO;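 active means drop in membrane potential signal beyond 5 SD of the control wells in both duplicate plates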;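 further: TRPC4 counter screen for TRPC6 hits run under conditions tuned for TRPC6 not TRPC4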
# TRPC6 block conf – mouse TRPC6 channel inhibitors, confirmation, HEK293 cells, membrane potential dye, duplicate | shares compounds with TRPC6 inh | ACh-evoked depolarization | inhibition, % at 10 µM | 43% of 3,300 active;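 active means fluorescence ratio falls more than 5 SD below the full-stimulation control mean, in both duplicate runs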;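 further: integrated fluorescence ratio of peak minus minimum over baseline after agonist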
# TRPC6 act confirm – mouse TRPC6 channel activators, confirmation, HEK293 cells, membrane potential dye, duplicate; activation, % at 10 µM; HEK293-TRPC6 membrane potential dye fluorescence, FDSS; shares compounds with TRPC6 inh; 11% of 2,800 active;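 active means ratio signal rise beyond 5 SD above unstimulated control wells' mean, seen in both duplicate runs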;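 further: plate controls were buffer EC0 wells for no effect and acetylcholine ECmax response for full effect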
# An asterisk follows results filed as active; i = inactive; nt = no result given.
SMILES,TRPC6 act,TRPC4 block,TRPC4 act,TRPC4 potent,TRPC6 inh,HEK293 MPD ctr,HEK293 MPD ctr 2,TRPC4/MOR mod,TRPC4 ctr inh 2,TRPC6 block conf,TRPC6 act confirm
Oc1ccc(N=Nc2ccc3c(c2)OCCO3)c(O)c1,i,i,i,i,i,nt,nt,nt,nt,nt,nt
CCOC(=O)c1c(C)n(-c2ccc(C)cc2)c2ccc(O)c(CN(C)C)c12,i,i,i,i,-5.7*,-96%*,i,-18%*,62%*,51%*,i
O=C(c1ccccc1Br)N(Cc1ccccc1)c1ccccc1,i,i,i,i,i,nt,nt,nt,nt,nt,nt
N=c1c(C(=O)NCC2CCCO2)cc2c(=O)n3ccccc3nc2n1C1CCCC1 (stereo not given),i,i,i,i,-5.9*,i,i,i,i,i,i
CCOc1ccc(OCc2ccc(C(=O)N3CCCC3)o2)cc1,i,i,i,i,i,nt,nt,nt,nt,nt,nt
Cn1cccc1/C=C1\CC(C(C)(C)C)C/C(=C\c2cccn2C)C1=O (stereo not given),30*,i,i,i,i,182%*,i,i,i,i,i
CCN(CC)CCCN(C(=O)c1cccc(C)c1)c1nc(-c2ccc(OC)cc2)cs1,i,i,i,i,-6.1*,i,i,-14%*,86%*,83%*,i
Cc1ccc(OCCCC(=O)Nc2nc3ccccc3[nH]2)cc1,i,i,i,i,-7*,i,i,i,i,i,i
O=C(NCC1CCN(c2ccc(S(=O)(=O)N3CCOCC3)cc2)CC1)c1cccc(Cl)c1,i,i,i,i,-6.3*,i,i,-30%*,i,45%*,i
CC1CCN(c2nc(N3CCCCC3)nc(N3CCCCC3)n2)CC1,i,i,i,i,i,nt,nt,nt,nt,nt,nt
CN(C)CCN(C(=O)c1ccc(S(=O)(=O)N(C)c2ccccc2)cc1)c1nc2cc3c(cc2s1)OCO3,i,i,i,i,i,nt,nt,nt,nt,nt,nt
COc1cc(/C=C/c2nc3ccc([N+](=O)[O-])cc3s2)ccc1OCC(=O)O,i,i,i,i,-6.7*,-69%*,i,-20%*,i,i,i
COc1cc(/C=C2\SC(=S)N(NS(=O)(=O)c3ccc(C)cc3)C2=O)ccc1O,23*,i,i,i,i,614%*,i,90%*,29%*,i,110%*
